From PubChem
Only some compounds are listed: those with a hit (about 4% of all), similar ones and a draw of the others.
DAGLB inh: blocks human DAGLB lipase activity. Q8NCG7. inhibition, % at 5.17 µM. 340,000 tested, 0.059% active. HEK293T DAGLB membrane lysate, EnzChek fluorogenic substrate; in the data active = inhibition above about 34%
GPR7 antagonist: antagonists of human GPR7 (neuropeptides B/W receptor 1); 290,000 tested, 1.1% active; inhibition, % at 4.4 µM; GPR7-expressing cells, fluorescence antagonist assay; P48145; in the data active = inhibition above about 16%, passing the limit was not always enough;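 note: cells stimulated with the agonist NPW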
TAAR1 antag: human TAAR1 antagonism | Q96RJ0 | CHO RD-HGA16 TAAR1, Fluo-8 calcium fluorescence, antagonist | inhibition, % at 3 µM | 360,000 tested, 1.5% active | AID 624466;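 active = inhibition above a per-plate cutoff, the mean inhibition of test compounds on that plate plus 3 SD, cut at about 49% in these data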
Target sequence (Q96RJ0 whole entry, looked up): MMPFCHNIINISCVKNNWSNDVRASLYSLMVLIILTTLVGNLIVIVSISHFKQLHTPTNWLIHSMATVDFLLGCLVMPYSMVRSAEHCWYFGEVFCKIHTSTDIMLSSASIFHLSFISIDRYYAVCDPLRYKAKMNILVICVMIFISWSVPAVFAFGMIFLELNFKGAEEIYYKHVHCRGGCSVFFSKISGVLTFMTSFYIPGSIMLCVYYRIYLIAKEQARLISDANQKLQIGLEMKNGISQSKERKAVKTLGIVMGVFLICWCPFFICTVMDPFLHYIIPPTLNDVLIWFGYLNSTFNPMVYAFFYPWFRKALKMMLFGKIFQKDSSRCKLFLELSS
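System: RD-HGA16 CHO cells with stable hTAAR1 and Gα16 | Probe or stimulus: EC80 β-phenethylamine stimulus | Dosing: 3 µM, single point | Times: Dye loading 75 min at 37 °C, then 30 min room temperature | Measured by: Fluo-8 calcium-sensitive fluorescence | Read-out basis: % inhibition of agonist calcium response | Replicates: n of 1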
MPTP inh: blocks calcium-induced mitochondrial swelling | AID 602449 | inhibition, % at 10 µM | isolated mouse mitochondria, Ca2+ swelling absorbance, 30 min | 360,000 tested, 1.4% active;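 active = inhibition of 50% or more, scaled per plate between neutral and stimulator controls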
TAAR1 agonist: agonists of human TAAR1; activation, % at 3 µM; 360,000 tested, 0.99% active; CHO RD-HGA16 TAAR1, Fluo-8 calcium fluorescence; vehicle wells 0%, saturating PEA agonist 100%;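 active = activation above the mean activation of all test compounds in the run plus 3 SD, cut at about 38% in these data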
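Assay system – CHO-derived RD-HGA16 cells with stable Gα16 and human TAAR1 · Compound dosing – one-point dosing at 3 µM (nominal) · Incubation – 17-24 h seeding, 75 min 37 °C dye, 30 min RT · Measured by – kinetic Fluo-8 calcium fluorescence · Control set – DMSO vehicle as 0%, PEA at EC100 as 100% · Repeats – single well for each compound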
Rh123 counter: Rhodamine 123 counter-screen of mitochondrial pore hits | shares compounds with MPTP inh | isolated mitochondria, membrane potential, Rhodamine 123 fluorescence | inhibition, % at 10 µM | 5,000 tested, 78% active | AID 624504; in the data active = inhibition above about 22%
MPTP abs DR: dose response confirmation of mitochondrial permeability transition pore inhibitors; AID 651561; shares compounds with MPTP inh; IC50, µM; 780 tested, 58% active; isolated mitochondria swelling, absorbance; in the data active = IC50 below about 20 µM
MPTP cs DR: counter-screen for mitochondrial permeability transition pore inhibitors, dose response; shares compounds with MPTP inh; isolated mitochondria counterscreen, fluorescence read-out; IC50, µM; 780 tested, 49% active; in the data active = IC50 below about 80 µM
Of the large screens only hits and unclear results are named; the others gave an inactive call (follow-up assays come after a bar, where shown).

Cc1ccccc1N1C(=O)NC(=O)/C(=C\c2ccc3c(c2)CCCN3Cc2ccccc2)C1=O	none
O=C(c1ccc(C(F)(F)F)cc1)C1CCCN(Cc2ccc(CO)o2)C1 (stereo not drawn)	none
O=C(c1ccc(C(F)(F)F)cc1)C1CCCN(Cc2ccncc2)C1 (stereo not drawn)	MPTP inh 85.7 | Rh123 counter 47.8
Cc1ncc(CN2CCCC(C(=O)c3ccc(C(C)(C)C)cc3)C2)s1 (stereo not drawn)	MPTP inh 75.0 | Rh123 counter 73.1
Cc1cc(C)c(S(=O)(=O)N2Cc3ccccc3-n3nncc3C2)c(C)c1	none (no result: GPR7 antagonist)
Cc1ccc(CN2C3CCCC2CC(NC(=O)Nc2cccc(F)c2)C3)cc1 (stereo not drawn)	none
CC1(C)C(=O)CC[C@@]2(C)C1=CCC1C2CC[C@]2(C)C(=O)CCC12 (stereo partly drawn)	MPTP inh 59.4 (no result: GPR7 antagonist) | Rh123 counter inactive | MPTP abs DR 6.31 | MPTP cs DR 13.2
COC(=O)C(O)(c1ccc(NC(=S)NC(=O)c2ccc(Cl)cc2Cl)c(C)c1)C(F)(F)F (stereo not drawn)	TAAR1 antag 71.6, MPTP inh 85.6 | Rh123 counter 85.6
Oc1cc(Cl)ccc1Oc1ccc(Cl)cc1Cl	TAAR1 antag 50.1, MPTP inh 91.9 (no result: GPR7 antagonist) | Rh123 counter 98.9
CCN(CC)S(=O)(=O)c1ccc(NN=C(C#N)C#N)cc1	MPTP inh 102.6 | Rh123 counter 80.3
CCN(CC)CCCNC(=O)c1c(O)c2ccccc2n(Cc2ccccc2)c1=O	MPTP inh 78.9 | Rh123 counter inactive | MPTP abs DR 16.3 | MPTP cs DR inactive
CC(=O)O[C@H]1CC[C@@]2(C)[C@H](C1)C(=O)C[C@H]1[C@@H]3CC[C@@H]4[C@@H](CN5C[C@@H](C)CC[C@H]5[C@@]4(C)O)[C@@H]3C[C@@H]12	none
CN1CCC(O)(c2ccccc2)C(C(=O)c2ccccc2)C1 (stereo not drawn)	MPTP inh 54.6 | Rh123 counter inactive | MPTP abs DR inactive | MPTP cs DR inactive
Cc1cc(O)c2c(c1)C(=O)C13C(=C2O)C(=O)[C@H]2[C@@H](O)[C@@H]1[C@H]1[C@H](O)[C@@H]3C(=O)C3=C(O)c4c(O)cc(C)cc4C(=O)C312 (stereo partly drawn)	MPTP inh 86.6 (no result: GPR7 antagonist, TAAR1 antag, TAAR1 agonist) | Rh123 counter inactive
O=C(c1ccc(Cl)cc1)C1CCCN(Cc2cccc3ncccc23)C1 (stereo not drawn)	MPTP inh 96.6 | Rh123 counter 72.2
Cc1noc(C)c1COc1ccc(C(=O)NCC2(N(C)C)CCCCC2)cc1	none (no result: GPR7 antagonist)
FC(F)(F)c1cccc(NC2=NCCS2)c1	none (no result: GPR7 antagonist)
CCN1C(=O)NC(=O)/C(=C/c2cc(C)n(-c3sc(C)c(C)c3C#N)c2C)C1=O	MPTP inh 56.8 | Rh123 counter 35.0
C[C@]12CCC3C(C(=O)C[C@H]4C[C@@H](O)CC[C@]34C)C1CCC2=O (stereo partly drawn)	none (no result: GPR7 antagonist)
CCOC(=O)c1c(-n2c(C)cc(/C=C3/C(=O)NC(=O)N(CC)C3=O)c2C)sc2c1CCCC2	none
O=C(O)COc1ccc(Cl)cc1Cl	none (no result: GPR7 antagonist)
CN1C(=O)C(=Cc2ccccc2OCc2ccccc2Cl)C(=O)N(C)C1=O	MPTP inh 61.1 | Rh123 counter 44.2
CCN(CC)CCNC(=O)c1c(O)c2ccccc2n(Cc2ccccc2)c1=O	none
N#CC(C#N)=NNc1ccc(-n2ccc(C(F)(F)F)n2)cc1	GPR7 antagonist 25.6, MPTP inh 77.9 | Rh123 counter 81.7
O=C1NC(=S)NC(=O)C1=Cc1ccc2c(c1)CCN2CCCCl	MPTP inh 60.3 (no result: DAGLB inh, TAAR1 antag, TAAR1 agonist) | Rh123 counter inactive
Cc1cc(C)n(-c2ccc(NN=C(C#N)C#N)cc2)n1	MPTP inh 84.4 | Rh123 counter 89.7
O=C(c1ccc(Cl)cc1)C1CCCN(Cc2cccc3cccnc23)C1 (stereo not drawn)	none
COc1c(C)cc(C(=O)C2CCCN(Cc3cccc(C)n3)C2)cc1C (stereo not drawn)	none
